# Experimental data as given in ChEMBL document CHEMBL4706616, “Design, synthesis, and evaluation of substituted 2-acylamide-1,3-benzo[d]zole analogues as agents against MDR- and XDR-MTB” (Eur J Med Chem, 2021).
# Key:
# [1] = test system: Staphylococcus epidermidis; experiment: Antibacterial activity against methicillin-sensitive Staphylococcus epidermidis ATCC 12228 assessed as bacterial growth inhibition incubated for 18 hrs by agar dilution method; type: functional
# [2] = Tmax in Sprague-Dawley rat at 40 mg/kg, po measured upto 8 hrs by LC-MS/MS analysis; type: ADME, organism-based; details: in vivo
# In short: (§1)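 Male SPF SD rats (180–220 g), fasted overnight, fed 4 h post-dose; single 40 mg/kg oral dose suspended in 5% DMSO/10% Solutol/85% water; n=3. Jugular blood at 0.25–8 h, plasma protein precipitated with MeOH containing internal standard, analysed by LC-MS/MS; AUC, Cmax, Tmax, MRT from plasma concentration data; mean ± SD.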
# Staphylococcus aureus [3] = experiment: Antibacterial activity against methicillin-resistant Staphylococcus aureus ATCC 33591 assessed as bacterial growth inhibition incubated for 18 hrs by agar dilution method; type: functional
# [4] = Acute toxicity in BALB/c mouse at 1000 mg/kg, po measured after 7 days; type: organism-based; details: in vivo, 168 h, time 7 day
# In short: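 SPF female BALB/c mice, 18–22 g, groups of six; single 1000 mg/kg oral gavage in 0.5% CMC-Na; housed at 20–24°C; surviving mice counted over the observation period (14 days per methods, 7 days per results text).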
# [5] = test system: Acinetobacter calcoaceticus; experiment: Antibacterial activity against Acinetobacter calcoaceticus ATCC 19606 assessed as bacterial growth inhibition incubated for 18 hrs by agar dilution method; type: functional
# Klebsiella pneumoniae [6] = experiment: Antibacterial activity against ESBLs negative Klebsiella pneumoniae 7 assessed as bacterial growth inhibition incubated for 18 hrs by agar dilution method; type: functional
# Enterococcus faecium = experiment: Antibacterial activity against vancomycin-resistant Enterococcus faecium ATCC 700221 assessed as bacterial growth inhibition incubated for 18 hrs by agar dilution method; type: functional
# Pseudomonas aeruginosa = experiment: Antibacterial activity against Pseudomonas aeruginosa ATCC 27853 assessed as bacterial growth inhibition incubated for 18 hrs by agar dilution method; type: functional
# [7] = Cmax in Sprague-Dawley rat at 40 mg/kg, po measured upto 8 hrs by LC-MS/MS analysis; type: ADME, organism-based; set-up: route oral, dose 40 mg/kg, time <=8; details: in vivo; in short: as §1
# Enterococcus faecalis = experiment: Antibacterial activity against Vancomycin-susceptible Enterococcus faecalis ATCC 29212 assessed as bacterial growth inhibition incubated for 18 hrs by agar dilution method; type: functional
# Staphylococcus aureus [8] = experiment: Antibacterial activity against methicillin-sensitive Staphylococcus aureus ATCC 29213 assessed as bacterial growth inhibition incubated for 18 hrs by agar dilution method; type: functional
# [9] = test system: Mycobacterium tuberculosis; experiment: Antitubercular activity against Mycobacterium tuberculosis H37Rv assessed as bacterial growth inhibition by MABA; type: functional
# [10] = AUC (0 to t) in Sprague-Dawley rat at 40 mg/kg, po measured upto 8 hrs by LC-MS/MS analysis; type: ADME, organism-based; set-up: route oral, dose 40 mg/kg, time <=8; details: in vivo; in short: as §1
# Klebsiella pneumoniae [11] = experiment: Antibacterial activity against ESBLs positive Klebsiella pneumoniae ATCC 700603 assessed as bacterial growth inhibition incubated for 18 hrs by agar dilution method; type: functional
# HEK293 = experiment: Cytotoxicity against human HEK293 cells assessed as reduction in cell viability incubated for 48 hrs by CCK8 assay; type: cell-based; details: HEK293, 48 h
# Escherichia coli = experiment: Antibacterial activity against ESBLs negative Escherichia coli ATCC 25922 assessed as bacterial growth inhibition incubated for 18 hrs by agar dilution method; type: functional
# [12] = Selectivity index, ratio of IC50 for human HEK293 cells to MIC for Mycobacterium tuberculosis; type: toxicity; details: read-out: Selectivity Index
# In short: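 Ratio of HEK-293 IC50 (µM) to anti-Mtb MIC (µM).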
# [13] = Mean residence time in Sprague-Dawley rat at 40 mg/kg, po measured upto 8 hrs by LC-MS/MS analysis; type: ADME, organism-based; details: in vivo; in short: as §1
Compound,MIC [9] [µM],IC50 (HEK293) [µM],also measured
Cc1nnsc1C(=O)Nc1nc2cc(C(C)(C)C)ccc2o1,0.4,6.73,MIC [1]: 6.32 µM; Tmax [2]: ≥ 8 h; MIC (Staphylococcus aureus [3]): 6.32 µM; Activity [4]: Non-Toxic; MIC [5]: > 405 µM; MIC (Klebsiella pneumoniae [6]): > 405 µM; MIC (Enterococcus faecium): 12.6 µM; MIC (Pseudomonas aeruginosa): > 405 µM; Cmax [7]: 6840 ng/mL; MIC (Enterococcus faecalis): 12.6 µM; MIC (Staphylococcus aureus [8]): 6.32 µM; AUC(0-t) at 8 h [10]: 24800 ng·h/mL; MIC (Klebsiella pneumoniae [11]): > 405 µM; MIC (Escherichia coli): > 405 µM; selectivity ratio [12]: 17; MRT [13]: 5.26 h
NNC(=O)c1ccncc1 [ISONIAZID],< 3.65,,
Cc1nnsc1C(=O)Nc1nc2c(ccc3ncccc32)o1,103,59,
Cc1nnsc1C(=O)Nc1nc2c(OCc3ccccn3)cccc2o1,5.44,61.8,
Cc1nnsc1C(=O)Nc1nc2cc(F)ccc2o1,0.45,42,
Cc1nnsc1C(=O)Nc1nc2cc(Br)ccc2o1,2.95,45,
Cc1nnsc1C(=O)Nc1nc2ccccc2[nH]1,30.9,> 100,
COC(=O)c1ccc(-c2ccc3oc(NC(=O)c4snnc4C)nc3c2)cc1,1.27,,
Cc1nnsc1C(=O)Nc1nc2cc(-c3cccnc3)ccc2o1,2.96,54.9,
Cc1nnsc1C(=O)Nc1nc2c(ccc3cccnc32)o1,103,,
Cc1nnsc1C(=O)Nc1nc2ncccc2o1,7.66,15.2,
Cc1nnsc1C(=O)Nc1nc2c(-c3ccccn3)cccc2o1,23.7,,
Cc1nnsc1C(=O)Nc1nc2cc(-c3ccccn3)ccc2o1,0.74,> 100,MIC [1]: 2.96 µM; Tmax [2]: ≥ 8 h; MIC (Staphylococcus aureus [3]): 1.48 µM; Activity [4]: Non-Toxic; MIC [5]: > 379 µM; MIC (Klebsiella pneumoniae [6]): > 379 µM; MIC (Enterococcus faecium): 5.93 µM; MIC (Pseudomonas aeruginosa): > 379 µM; Cmax [7]: 9050 ng/mL; MIC (Enterococcus faecalis): 11.9 µM; MIC (Staphylococcus aureus [8]): 5.93 µM; AUC(0-t) at 8 h [10]: 27800 ng·h/mL; MIC (Klebsiella pneumoniae [11]): > 379 µM; MIC (Escherichia coli): > 379 µM; selectivity ratio [12]: > 270; MRT [13]: 5.59 h
CO[C@H]1/C=C/O[C@@]2(C)Oc3c(C)c(O)c4c(O)c(c(/C=N/N5CCN(C)CC5)c(O)c4c3C2=O)NC(=O)/C(C)=C\C=C\[C@H](C)[C@H](O)[C@@H](C)[C@@H](O)[C@@H](C)[C@H](OC(C)=O)[C@@H]1C [RIFAMPIN],< 0.61,,
O=C(Nc1nc2ccccc2o1)c1ccc(Cl)s1,14.3,,
Cc1nnsc1C(=O)Nc1nc2ccccc2s1,28.9,> 100,
Cc1nnsc1C(=O)Nc1nc2ccc(Cl)cc2o1,0.42,7.14,

Compound,MIC [9] [µM],IC50 (HEK293) [µM],also measured
Cc1nnsc1C(=O)Nc1nc2c(Br)cccc2o1,1.47,10.6,
O=C(Nc1nc2ccccc2o1)c1ccco1,17.5,> 100,
Cc1nnsc1C(=O)Nc1nc2ccccc2o1,0.48,19.6,
Cc1nnsc1C(=O)Nc1nc2ccc(C(C)(C)C)cc2o1,3.16,2.42,
Cc1nnsc1C(=O)Nc1nc2cc(N3CCOCC3)ccc2o1,11.6,18.3,
O=C(Nc1nc2ccccc2o1)c1cccs1,16.4,81.9,
Cc1nnsc1C(=O)Nc1nc2c(ccc3ccccc32)o1,103,80.9,
Cc1nnsc1C(=O)Nc1nc2cc(Cl)ccc2o1,0.42,6.65,Activity [4]: Non-Toxic; selectivity ratio [12]: 4
CN[C@@H]1[C@H](O[C@H]2[C@H](O[C@H]3[C@H](O)[C@@H](O)[C@H](N=C(N)N)[C@@H](O)[C@@H]3N=C(N)N)O[C@@H](C)[C@]2(O)C=O)O[C@@H](CO)[C@H](O)[C@H]1O [STREPTOMYCIN],< 0.69,,
Cc1nnsc1C(=O)Nc1nc2cc(-c3ccncc3)ccc2o1,1.48,,
Cc1nnsc1C(=O)Nc1nc2c(Oc3ncccn3)cccc2o1,2.82,> 100,Tmax [2]: 2.83 h; Cmax [7]: 6.93 ng/mL; AUC(0-t) at 8 h [10]: 38 ng·h/mL; selectivity ratio [12]: > 18; MRT [13]: 4.12 h
CC[C@@H](CO)NCCN[C@@H](CC)CO [ETHAMBUTOL],< 2.45,,
Cc1ccc2oc(NC(=O)c3snnc3C)nc2c1,1.82,21.9,
O=C(Nc1nc2ccccc2o1)c1ccccc1,269,> 100,
Cc1nnsc1C(=O)Nc1nc2cc(-c3cnn(C)c3)ccc2o1,1.47,,
COC(=O)c1ccc2oc(NC(=O)c3snnc3C)nc2c1,3.14,,
